# Data reported in ChEMBL document CHEMBL4041498, “Antibacterial and Cytotoxic Actinomycins Y6-Y9 and Zp from Streptomyces sp. Strain Gö-GS12” (J Nat Prod, 2016).
# Numbered stars: 1 amine (or outer) side, 2 acyl side, 3 side chain; on linkers, the order of the positions; unused ones are H or OH. Bridge positions count the residues as written; N and C are the ends. Square brackets hold non-standard residues; d marks the D form. Peptide text beside a SMILES is read from it. I, II: the chains in the order shown. Actinocin(1to9) = Cc1c2oc3c(C)ccc(C(=O)[*:2])c3nc-2c(C(=O)[*:1])c(N)c1=O; Actinocin(9to1) = Cc1c2oc3c(C)ccc(C(=O)[*:1])c3nc-2c(C(=O)[*:2])c(N)c1=O; Pro(3S-OH,5S-Me) = C[C@H]1C[C@H](O)[C@@H](C(=O)O)N1; X2 = O=C([C@@H](N[*:1])[C@@H](CCl)O[*:3])[*:2]; X1 = O=C([C@@H](N[*:1])[C@@H](CO)O[*:3])[*:2]; Pro(5S-Me) = C[C@H]1CC[C@@H](C(=O)O)N1; Pro(4-oxo) = O=C1CN[C@H](C(=O)O)C1; NMeV = CN[C@H](C(=O)O)C(C)C; NMeA = CN[C@@H](C)C(=O)O; Sar = CNCC(=O)O
# Experiments:
# Escherichia coli = test: Antibacterial activity against Escherichia coli ATCC 12435 after incubated for 16 to 48 hrs at 28 to 37 degC by spectrofluorometric method; assay type: functional
# Outline: (§1)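 Overnight cultures (16 h, 37 °C, 250 rpm) were grown in tryptic soy broth (S. aureus, M. luteus), LB (B. subtilis, E. coli), nutrient broth (S. enterica), Middlebrook 7H9 + OADC (M. aurum) or YAPD (S. cerevisiae). They were diluted to OD600 ~0.1 and exposed to serial dilutions from a final maximum of ~10 μg/mL, then shaken at 160 rpm. OD600 was normalized to DMSO control, and MIC was taken as the lowest concentration inhibiting growth.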
# Bacillus spizizenii = test: Antibacterial activity against Bacillus subtilis ATCC 6633 after incubated for 16 to 48 hrs at 28 to 37 degC by spectrofluorometric method; assay type: functional; outline: as §1
# Mycolicibacterium aurum = test: Antibacterial activity against Mycobacterium aurum ATCC 23366 after incubated for 16 to 48 hrs at 28 to 37 degC […]; assay type: functional
# Saccharomyces cerevisiae = test: Antifungal activity against Saccharomyces cerevisiae ATCC 204508 after incubated for 16 to 48 hrs at 28 to 37 degC by spectrofluorometric method; assay type: functional
# [1] = Antibacterial activity against Salmonella enterica ATCC 10708 after incubated for 16 to 48 hrs at 28 to 37 degC by spectrofluorometric method; assay type: functional; outline: as §1
# Micrococcus luteus = test: Antibacterial activity against Micrococcus luteus ATCC 15307 after incubated for 16 to 48 hrs at 28 to 37 degC by spectrofluorometric method; assay type: functional; outline: as §1
# Staphylococcus aureus = test: Antibacterial activity against Staphylococcus aureus ATCC 6538 after incubated for 16 to 48 hrs at 28 to 37 degC by spectrofluorometric method; assay type: functional; outline: as §1
# A549 = test: Cytotoxicity against human A549 cells assessed as reduction in cell viability after 48 hrs by alamar blue assay; assay type: functional, cell-based; conditions: A549, 48 h
# Outline: (§2)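 A549 cells were grown in DMEM/F-12 Kaighn's and PC3 cells in MEM/EBSS, both with 10% heat-inactivated FBS, penicillin/streptomycin and 2 mM L-glutamine. Cells were seeded at 5 × 10^3 per well, attached 24 h at 37 °C in 5% CO2, then exposed for 2 days. Values are % of untreated control from three independent experiments.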
# PC-3 = test: Cytotoxicity against human PC3 cells assessed as reduction in cell viability after 48 hrs by alamar blue assay; assay type: functional, cell-based; conditions: PC-3, 48 h; outline: as §2
SMILES,MIC (Escherichia coli) [µg/mL],MIC (Bacillus spizizenii) [µg/mL],MIC (Mycolicibacterium aurum) [µg/mL],MIC (Saccharomyces cerevisiae) [µg/mL],MIC [1] [µg/mL],MIC (Micrococcus luteus) [µg/mL],MIC (Staphylococcus aureus) [µg/mL],EC50 (A549) [nM],EC50 (PC-3) [nM]
Cc1c2oc3c(C)ccc(C(=O)N[C@@H]4C(=O)N[C@H](C(C)C)C(=O)N5[C@H](C(=O)N(C)CC(=O)N(C)[C@@H](C(C)C)C(=O)O[C@@H]4C)[C@@H](O)C[C@@H]5C)c3nc-2c(C(=O)OC[C@H](O)[C@@H]2NC(=O)[C@H](C)N(C)C(=O)CN(C)C(=O)[C@@H]3CC(=O)CN3C(=O)[C@@H](C(C)C)NC2=O)c(N)c1=O,> 9.33,> 9.33,> 9.33,> 9.33,> 9.33,4.67,> 9.33,,
Cc1c2oc3c(C)ccc(C(=O)N[C@@H]4C(=O)N[C@H](C(C)C)C(=O)N5[C@H](C(=O)N(C)CC(=O)N(C)[C@@H](C(C)C)C(=O)O[C@@H]4C)[C@@H](O)C[C@@H]5C)c3nc-2c2c(c1=O)N[C@H]([C@@H]1NC(=O)[C@H](C)N(C)C(=O)CN(C)C(=O)[C@@H]3CC(=O)CN3C(=O)[C@@H](C(C)C)NC1=O)COC2=O,> 9.46,0.59,0.95,9.46,> 9.46,0.59,2.37,71.5,76.7
Cc1c2oc3c(C)ccc(C(=O)N[C@@H]4C(=O)N[C@H](C(C)C)C(=O)N5[C@H](C(=O)N(C)CC(=O)N(C)[C@@H](C(C)C)C(=O)O[C@@H]4C)[C@@H](O)C[C@@H]5C)c3nc-2c(C(=O)OC[C@H](O)[C@@H]2NC(=O)[C@H](C)N(C)C(=O)CN(C)C(=O)[C@@H]3C[C@@H](O)CN3C(=O)[C@@H](C(C)C)NC2=O)c(N)c1=O,> 9.32,> 9.32,> 9.32,> 9.32,> 9.32,4.66,> 9.32,,
"Cc1c2oc3c(C)ccc(C(=O)N[C@@H]4C(=O)N[C@H](C(C)C)C(=O)N5[C@H](C(=O)N(C)CC(=O)N(C)[C@@H](C(C)C)C(=O)O[C@@H]4C)[C@@H](O)C[C@@H]5C)c3nc-2c(C(=O)N[C@@H]2C(=O)N[C@H](C(C)C)C(=O)N3CC(=O)C[C@H]3C(=O)N(C)CC(=O)N(C)[C@@H](C)C(=O)O[C@@H]2C)c(N)c1=O (I: T[dV][Pro(4-oxo)][Sar][NMeA] / II: T[dV][Pro(3S-OH,5S-Me)][Sar][NMeV]; ester I:1-I:C, II:1-II:C; linker I:N-II:N via Actinocin(1to9))",,,,,> 9.45,,,,
"Cc1c2oc3c(C)ccc(C(=O)N[C@@H]4C(=O)N[C@H](C(C)C)C(=O)N5[C@@H](C)CC[C@H]5C(=O)N(C)CC(=O)N(C)[C@@H](C(C)C)C(=O)O[C@@H]4C)c3nc-2c(C(=O)N[C@@H]2C(=O)N[C@H](C(C)C)C(=O)N3CC(=O)C[C@H]3C(=O)N(C)CC(=O)N(C)[C@@H](C)C(=O)O[C@@H]2C)c(N)c1=O (I: T[dV][Pro(4-oxo)][Sar][NMeA] / II: T[dV][Pro(5S-Me)][Sar][NMeV]; ester I:1-I:C, II:1-II:C; linker I:N-II:N via Actinocin(1to9))",,,,,> 9.57,0.003,,,
"Cc1c2oc3c(C)ccc(C(=O)N[C@@H]4C(=O)N[C@H](C(C)C)C(=O)N5[C@@H](C)CC[C@H]5C(=O)N(C)CC(=O)N(C)[C@@H](C(C)C)C(=O)O[C@@H]4C)c3nc-2c(C(=O)N[C@@H]2C(=O)N[C@H](C(C)C)C(=O)N3[C@@H](C)CC[C@H]3C(=O)N(C)CC(=O)N(C)[C@@H](C(C)C)C(=O)O[C@@H]2C)c(N)c1=O (I: T[dV][Pro(5S-Me)][Sar][NMeV] / II: T[dV][Pro(5S-Me)][Sar][NMeV]; ester I:1-I:C, II:1-II:C; linker I:N-II:N via Actinocin(9to1))",,0.006,,,> 9.36,,,,
"Cc1c2oc3c(C)ccc(C(=O)N[C@@H]4C(=O)N[C@H](C(C)C)C(=O)N5[C@H](C(=O)N(C)CC(=O)N(C)[C@@H](C(C)C)C(=O)O[C@@H]4C)[C@@H](O)C[C@@H]5C)c3nc-2c(C(=O)N[C@@H]2C(=O)N[C@H](C(C)C)C(=O)N3CC(=O)C[C@H]3C(=O)N(C)CC(=O)N(C)[C@@H](C)C(=O)O[C@@H]2CO)c(N)c1=O (I: [X1][dV][Pro(4-oxo)][Sar][NMeA] / II: T[dV][Pro(3S-OH,5S-Me)][Sar][NMeV]; ester I:1-I:C, II:1-II:C; linker I:N-II:N via Actinocin(1to9))",,,,,> 9.33,0.12,,,
"Cc1c2oc3c(C)ccc(C(=O)N[C@@H]4C(=O)N[C@H](C(C)C)C(=O)N5[C@H](C(=O)N(C)CC(=O)N(C)[C@@H](C(C)C)C(=O)O[C@@H]4C)[C@@H](O)C[C@@H]5C)c3nc-2c(C(=O)N[C@@H]2C(=O)N[C@H](C(C)C)C(=O)N3CC(=O)C[C@H]3C(=O)N(C)CC(=O)N(C)[C@@H](C)C(=O)O[C@@H]2CCl)c(N)c1=O (I: [X2][dV][Pro(4-oxo)][Sar][NMeA] / II: T[dV][Pro(3S-OH,5S-Me)][Sar][NMeV]; ester I:1-I:C, II:1-II:C; linker I:N-II:N via Actinocin(1to9))",,,,,> 9.2,,,,
"Cc1c2oc3c(C)ccc(C(=O)N[C@@H]4C(=O)N[C@H](C(C)C)C(=O)N5CCC[C@H]5C(=O)N(C)CC(=O)N(C)[C@@H](C(C)C)C(=O)O[C@@H]4C)c3nc-2c(C(=O)N[C@@H]2C(=O)N[C@H](C(C)C)C(=O)N3CCC[C@H]3C(=O)N(C)CC(=O)N(C)[C@@H](C(C)C)C(=O)O[C@@H]2C)c(N)c1=O [DACTINOMYCIN] (I: T[dV]P[Sar][NMeV] / II: T[dV]P[Sar][NMeV]; ester I:1-I:C, II:1-II:C; linker I:N-II:N via Actinocin(1to9))",,0.002,0.6,4.79,9.57,0.003,0.006,,
